The values below come from ChEMBL document CHEMBL4342434, “Identification of HUHS190, a human naftopidil metabolite, as a novel anti-bladder cancer drug” (Bioorg Med Chem Lett, 2020).

SMILES strings stand for the structures.

For series [1], the system named is DU-145. The experiment in a line: Antiproliferative activity against human DU145 cells assessed as reduction in cell viability incubated for 48 hrs by MTT assay. Type of series: functional, cell-based. As to conditions: DU-145, 48 h. The method, boiled down:
(§1)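 Growth inhibition was measured in vitro on human lines: HEK293 (embryonic kidney), PNT1A (normal prostate epithelium immortalized with SV40), PC3 and DU145 (prostate cancer), KK47 and T24 (bladder carcinoma) and 786-O (kidney carcinoma). IC50 in µM was taken from dose–response curves for each cell line.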
In general terms: Tetrazolium dyes change colour on reduction, which living cells bring about.

Series [2] deals with 786-0. The series can be described thus: Antiproliferative activity against human 786-O cells assessed as reduction in cell viability incubated for 48 hrs by MTT assay. It is filed as functional, cell-based. The settings on record: 786-0, 48 h. The method, boiled down: as §1
The test system of series [3] is PNT1A. The series can be described thus: Cytotoxicity against human PNT1A cells assessed as reduction in cell viability incubated for 48 hrs by MTT assay. Type of series: cell-based. The gist of the method:
as §1

Series [4] concerns PC-3. The experiment in a line: Antiproliferative activity against human PC3 cells assessed as reduction in cell viability incubated for 48 hrs by MTT assay. It is filed as functional, cell-based. As to conditions: PC-3, 48 h. The gist of the method: as §1
Series [5] concerns KK-47 cell line. The series can be described thus: Antiproliferative activity against human KK47 cells assessed as reduction in cell viability incubated for 48 hrs by MTT assay. It is filed as functional, cell-based. As to conditions: KK-47, 48 h. The method, boiled down: as §1
The subject of series [6] is HEK293. The series can be described thus: Cytotoxicity against human HEK293 cells assessed as reduction in cell viability incubated for 48 hrs by MTT assay. It is filed as cell-based. As to conditions: HEK293, 48 h. The method, boiled down:
as §1

Series [7] has as its system T-24. The series can be described thus: Antiproliferative activity against human T24 cells assessed as reduction in cell viability incubated for 48 hrs by MTT assay. Type of series: functional, cell-based. As to conditions: T-24, 48 h. The method, boiled down: as §1
Series [8] can be described thus: Antitumor activity against mouse MB49 cells xenografted in C57BL/6 mouse bladder cancer model assessed as death rate at 50 mg/ml dosed via intravesical instillation through catheter for 2 hrs and measured after 28 days relative to control. Type of series: functional. The method, boiled down:
(§2)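 MB49 cells (C57BL/6-derived) were injected by needle into the bladder smooth-muscle layer of anaesthetised C57BL/6 mice after laparotomy. The same day (day 0), a single intravesical instillation was given and held in the bladder for 2 h, with saline as the control. Deaths were recorded over 4 weeks, to day 28.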

A short description of series [9]: Toxicity in C57BL/6 mouse bladder cancer model xenografted with mouse MB49 cells at 50 mg/ml dosed via intravesical instillation through catheter for 2 hrs and measured for 28 days. It is filed as organism-based. The settings on record: in vivo, other. The gist of the method: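 […] model: a small number of MB49 cells (C57BL/6-derived) were injected by needle into the bladder smooth muscle of C57BL/6 mice after laparotomy under anaesthesia. Compound at 50 mg/mL was then given once by intravesical instillation and kept for 2 h. Day 0 was implantation/dosing, and survival was followed for 4 weeks. Saline, BCG (2 mg/mL) and pirarubicin (1 mg/mL) served as comparators.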

Series [10] is described as follows: AUC (0 to 6 hrs) in Sprague-Dawley rat at 32 mg/kg, po measured upto 6 hrs by HPLC analysis. It is filed as ADME, organism-based. The arrangement: dose 32 mg/kg, time < 6 hr, route oral. As to conditions: in vivo.
Series [11] in a line: Cmax in Sprague-Dawley rat at 32 mg/kg, po measured after 15 mins by HPLC analysis. Type of series: ADME, organism-based. More on the design: dose 32 mg/kg, route oral. As to conditions: in vivo.
Series [12] can be described thus: Antiproliferative activity against mouse MB49 cells assessed as reduction in cell viability after 72 hrs by WST-8 assay. Type of series: functional, cell-based. As to conditions: MB49, 72 h.
Series [13] can be described thus: Antitumor activity against mouse MB49 cells xenografted in C57BL/6 mouse bladder cancer model assessed as death rate at 1 mg/ml dosed via intravesical instillation through catheter for 2 hrs and measured after 28 days relative to control. It is filed as functional. The gist of the method: as §2
Series [14] can be described thus: Antiproliferative activity against C3H mouse MBT2 cells assessed as reduction in cell viability. It is filed as functional, cell-based.
Series [15] concerns L5178Y. The experiment in a line: Antiproliferative activity against mouse L5178Y cells assessed as reduction in cell viability. Type of series: functional, cell-based.

Broadly, the IC50 is the concentration that gives 50% inhibition. `COc1cc(O)ccc1N1CCN(CC(O)COc2ccc(O)c3ccccc23)CC1` (stereo not drawn): the IC50 in [1] was > 50 µM; in [2] it was 38.7 µM; in series [3], 37.2 µM; in series [4], 45.7 µM; in series [5], > 50 µM; in series [6], > 50 µM. Further, the 50% inhibitory concentration (IC50) in [7] is 37.4 µM.

As usually defined, the mortality is the share of the test organisms that died. For orientation: AUC(0-t) means exposure summed from dosing to a finite time, without extrapolation to infinity. Usually Cmax stands for the highest concentration seen after dosing. As to `COc1cc(O)ccc1N1CCN(CC(O)COc2cccc3ccccc23)CC1` (stereo not drawn), the concentration for half-maximal inhibition (IC50) in series [1] is 17.2 µM; in [2] it was 11.4 µM; in series [3], > 50 µM; in series [12], 12 µM; in series [4], 24.4 µM; in series [5], 11.8 µM. Also, the IC50 in series [6] was > 50 µM; in [7], 10.5 µM. The mortality in series [8] worked out at 30%. The Activity result in [9] is recorded as “Non-Toxic”. In [10], the AUC(0-t) at 6 h came out at 204 ng·h/mL. Also, the concentration in [11] peaked (Cmax) at 397 ng/mL.

Regarding `Oc1ccc(N2CCN(CC(O)COc3ccc(O)c4ccccc34)CC2)c(O)c1` (stereo not drawn), the half-maximal inhibitory concentration (IC50) in series [1] turned out to be 20.3 µM; in series [2], 18.5 µM; in [3], 17.1 µM; in series [4] it was 17.7 µM; in series [5], 17.9 µM; in series [6] it was 40.4 µM. Besides, the concentration for half-maximal inhibition (IC50) in series [7] stood at 15.6 µM.

As to `Oc1ccccc1N1CCN(CC(O)COc2ccc(O)c3ccccc23)CC1` (stereo not drawn), the 50% inhibitory concentration (IC50) in series [1] was > 50 µM; in [2] it was 9.7 µM; in series [3], 37.4 µM; in series [4], 26.1 µM; in series [5] it was 33 µM; in series [6] it was > 50 µM. The IC50 in [7] came out at 14.8 µM.

For the compound `Oc1ccc(N2CCN(CC(O)COc3cccc4ccccc34)CC2)c(O)c1` (stereo not drawn), the concentration for half-maximal inhibition (IC50) in series [1] was 11.6 µM; in [2], 17.5 µM; in [3], 29.9 µM; in [4], 30.3 µM; in series [5] it was 9.6 µM; in series [6], > 50 µM. Further, the IC50 in [7] turned out to be 13.4 µM.

For `Oc1ccccc1N1CCN(CC(O)COc2cccc3ccccc23)CC1` (stereo not drawn), the concentration for half-maximal inhibition (IC50) in series [1] is 18 µM; in [2] it was 18.7 µM; in series [3], 22.2 µM; in series [4], 21.7 µM; in [5] it was 18.9 µM; in series [6] it was > 50 µM. The IC50 in [7] stood at 18 µM.

As for `COc1ccccc1N1CCN(CC(O)COc2ccc(O)c3ccccc23)CC1` (stereo not drawn), the half-maximal inhibitory concentration (IC50) in series [1] was 35.1 µM; in series [2], 46.9 µM; in series [3] it was 34.9 µM; in series [4], 28 µM; in series [5], 17.6 µM; in series [6] it was > 50 µM. The IC50 in [7] stood at 16.1 µM.

Turning to `COc1ccccc1N1CCN(CC(O)COc2cccc3ccccc23)CC1` (stereo not drawn) [NAFTOPIDIL], the IC50 in [1] stood at 21.1 µM; in series [2], 13.3 µM; in series [3], 27 µM; in [12], 23 µM; in series [4] it was 31.2 µM; in series [5], 19 µM. In addition, the IC50 in series [6] was found to be 47.3 µM; in series [7], 18.5 µM. Also, the AUC(0-t) at 6 h in [10] came out at 202 ng·h/mL. This compound also returned a Cmax in [11] of 110 ng/mL.

Turning to `COc1cccc2c1C(=O)c1c(O)c3c(c(O)c1C2=O)C[C@@](O)(C(=O)CO)C[C@@H]3O[C@H]1C[C@H](N)[C@H](O[C@@H]2CCCCO2)[C@H](C)O1` [PIRARUBICIN], the mortality in series [13] was 70 - 80%. In addition, the IC50 in series [14] came to 0.022 µM; in series [15], 0.023 µM; in series [12], 0.022 µM.
